The target of series [1] is T1, Amine oxidase [flavin-containing] B (Rattus norvegicus, UniProt P19643).
T1 sequence (P19643 whole entry): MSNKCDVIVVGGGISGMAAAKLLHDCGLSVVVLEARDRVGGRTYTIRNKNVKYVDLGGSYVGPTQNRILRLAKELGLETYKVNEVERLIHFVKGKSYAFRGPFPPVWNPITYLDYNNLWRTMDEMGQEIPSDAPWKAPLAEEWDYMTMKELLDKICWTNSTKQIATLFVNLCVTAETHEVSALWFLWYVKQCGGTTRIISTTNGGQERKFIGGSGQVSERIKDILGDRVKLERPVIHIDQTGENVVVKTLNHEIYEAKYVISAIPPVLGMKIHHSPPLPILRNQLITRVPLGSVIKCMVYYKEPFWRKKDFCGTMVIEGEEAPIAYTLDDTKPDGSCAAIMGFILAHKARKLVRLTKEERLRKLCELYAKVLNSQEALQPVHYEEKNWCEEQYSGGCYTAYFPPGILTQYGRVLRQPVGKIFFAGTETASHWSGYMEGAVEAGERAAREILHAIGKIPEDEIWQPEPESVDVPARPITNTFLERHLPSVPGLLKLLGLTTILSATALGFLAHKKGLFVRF
The series can be described thus: Inhibition of Wistar rat brain MAOB using kynuramine as substrate preincubated for 15 mins followed by substrate addition and measured after 15 mins by fluorescence assay. The method in brief:
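Enzyme: unpurified mitochondrial homogenate from brains (cerebellum removed) of adult male Wistar rats (180−220 g), adjusted to 2500 μg/mL protein in PBS pH 7.4. Samples dissolved in 10% DMSO, tested over 0.1−100 μg/mL. Kynuramine 1 mM substrate; pargyline 10 μM as MAO-B-selective reference. Both incubations at 37 °C; stopped with 2 M NaOH. 4-Hydroxyquinoline read at ex 315/em 380 nm. Triplicate; IC50 as mean ± standard error.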

For another series, the species on record is Rattus norvegicus. The series can be described thus: Selectivity index, ratio of IC50 for Wistar rat brain MAOB to Wistar rat brain MAOA.
The subject of series [2] is RAW264.7. Nature of the series: Antiinflammatory activity in mouse RAW264.7 cells assessed as inhibition of LPS-induced nitric oxide production at 46 uM after 24 hrs by Griess assay. The class given is functional, cell-based. The method in brief:
(§1)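 Murine RAW264.7 macrophages in DMEM-F12 with 10% heat-inactivated FBS, no antibiotics, 37 °C, 5% CO2. Cells (2 × 10^5 cells/mL) preincubated 1 h, then compound added in Tween 80 vehicle, then stimulated with LPS 1 μg/mL for 24 h. Nitrite in medium measured by Griess reagent, absorbance 540 nm, quantified against NaNO2 standard curve. Triplicate, mean ± SEM.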
(In general: Nitrite, measured by Griess reagent, commonly stands in for NO production.)

Series [3] concerns RAW264.7. Nature of the series: Cytotoxicity against LPS-induced mouse RAW264.7 cells assessed as cell killing at 92 to 185 uM measured after 24 hrs by resazurin dye based fluorescence assay. The following applies: raw264.7, 24 h. The method in brief: (§2)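 After the 24 h LPS (1 μg/mL) plus compound exposure and nitrite sampling, RAW264.7 wells given fresh DMEM-F12 with 10% heat-inactivated FBS plus resazurin (2 mM stock). Incubated a further 10 h at 37 °C, 5% CO2. Viability read as resorufin fluorescence. Vehicle Tween 80. Three independent experiments, mean ± SD.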

The target of series [4] is T2, Amine oxidase [flavin-containing] A (Rattus norvegicus, UniProt P21396).
T2 sequence (P21396 whole entry): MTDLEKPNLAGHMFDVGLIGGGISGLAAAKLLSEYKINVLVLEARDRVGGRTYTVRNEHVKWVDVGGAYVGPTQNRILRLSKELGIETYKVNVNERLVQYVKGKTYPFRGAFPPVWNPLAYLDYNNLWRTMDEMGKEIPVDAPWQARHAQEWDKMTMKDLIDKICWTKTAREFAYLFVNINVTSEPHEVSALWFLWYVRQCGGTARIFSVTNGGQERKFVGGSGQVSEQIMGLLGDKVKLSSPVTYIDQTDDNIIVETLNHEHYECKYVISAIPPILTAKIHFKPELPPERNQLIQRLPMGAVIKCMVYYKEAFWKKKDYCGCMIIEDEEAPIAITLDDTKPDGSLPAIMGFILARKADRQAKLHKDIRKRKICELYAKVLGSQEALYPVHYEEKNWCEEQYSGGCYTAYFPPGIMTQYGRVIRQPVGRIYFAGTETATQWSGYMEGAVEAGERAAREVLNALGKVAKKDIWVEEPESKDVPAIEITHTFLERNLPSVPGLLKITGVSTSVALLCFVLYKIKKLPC
The series can be described thus: Inhibition of Wistar rat brain MAOA using kynuramine as substrate preincubated for 15 mins followed by substrate addition and measured after 15 mins by fluorescence assay. In a few lines: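 Unpurified mitochondrial homogenate from brains of male Wistar rats (180–220 g), adjusted to 2500 μg/mL protein in PBS pH 7.4. Sample from 10% DMSO stock, tested over 0.1–100 μg/mL. Enzyme and sample preincubated 15 min at 37 °C, kynuramine (1 mM) added, incubated 15 min at 37 °C, stopped with 2 M NaOH. Triplicate.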

Series [5] can be described thus: Cytotoxicity against human HF6 cells measured after 72 hrs by sulforhodamine B assay. The class given is functional, cell-based. In a few lines: (§3)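 Sulforhodamine B assay on human cancer lines in RPMI-1640 with 10% FBS, 104 cells/mL, 37 °C, 5% CO2. Treated in triplicate at about 70% confluence with 0.16–20 μg/mL sample in DMSO for 72 h. IC50 taken as concentration giving 50% of control growth, from a log10 concentration versus % viable cells plot.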
(The SRB assay estimates cell density from bound dye.)

Series [6] is described as follows: Selectivity index, ratio of IC50 for human HSF30 cells to IC50 for human HF6 cells. In a few lines:
(§4)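 SI calculated as IC50 in HFS-30 fibroblasts divided by IC50 in each cancer line, all from the 72 h sulforhodamine B assay.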

The nature of series [7]: Selectivity index, ratio of IC50 for human HSF30 cells to IC50 for human PC3 cells. The class given is toxicity. The note with it: HSF30 cells and PC3 cells, read-out: Ratio IC50. The method in brief: as §4
The nature of series [8]: Cytotoxicity against human HSF30 cells measured after 72 hrs by sulforhodamine B assay. The class given is cell-based. In a few lines: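 HFS-30 normal human skin fibroblasts grown in DMEM with 10% FBS at 37 °C, 5% CO2. Treated in triplicate at about 70% confluence with 0.16–20 μg/mL sample in DMSO for 72 h. Sulforhodamine B read-out. IC50 is concentration giving 50% of control growth.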

In another series the test system is SiHa. Nature of the series: Cytotoxicity against human SiHa cells measured after 72 hrs by sulforhodamine B assay. The class given is functional, cell-based. The method in brief: as §3
The test system of a further series is PC-3. The series can be described thus: Cytotoxicity against human PC3 cells measured after 72 hrs by sulforhodamine B assay. The class given is functional, cell-based. The following applies: PC-3, 72 h. The method in brief:
as §3

The nature of series [9]: Selectivity index, ratio of IC50 for human HSF30 cells to IC50 for human SiHa cells. The class given is toxicity. The following applies: HSF30 cells and SiHa cells, read-out: Ratio IC50. In a few lines: as §4
Series [10] has as its system RAW264.7. The series can be described thus: Cytotoxicity against LPS-induced mouse RAW264.7 cells assessed as effect on cell viability at 46 uM measured after 24 hrs by resazurin dye based fluorescence assay. The note with it: raw264.7, 24 h. In a few lines: as §2
(Resazurin is reduced to fluorescent resorufin, in cell work by metabolically active cells.)

Another series relates to MCF7. Nature of the series: Cytotoxicity against human MCF7 cells measured after 72 hrs by sulforhodamine B assay. Type of series: functional, cell-based. The note with it: MCF7, 72 h. The method in brief: as §3
Series [11] in a line: Selectivity index, ratio of IC50 for human HSF30 cells to IC50 for human MCF7 cells. The class given is toxicity. The following applies: HSF30 cells and MCF7 cells, read-out: Ratio IC50. In a few lines: as §4
The subject of series [12] is RAW264.7. The series can be described thus: Cytotoxicity against LPS-induced mouse RAW264.7 cells assessed as cell killing at 123 to 164 uM measured after 24 hrs by resazurin dye based fluorescence assay. The following applies: raw264.7, 24 h. In a few lines:
as §2

Series [13] concerns RAW264.7. The series can be described thus: Cytotoxicity against LPS-induced mouse RAW264.7 cells assessed as effect on cell viability at 41 uM measured after 24 hrs by resazurin dye based fluorescence assay. The note with it: raw264.7, 24 h. The method in brief: as §2
The subject of series [14] is RAW264.7. The series can be described thus: Antiinflammatory activity in mouse RAW264.7 cells assessed as inhibition of LPS-induced nitric oxide production at 41 uM after 24 hrs by Griess assay. The class given is functional, cell-based. The method in brief:
as §1

Series [15] can be described thus: Cytotoxicity against LPS-induced mouse RAW264.7 cells assessed as cell viability at 82 uM measured after 24 hrs by resazurin dye based fluorescence assay. The following applies: LPS-induced RAW264.7 cells, read-out: Activity. In a few lines:
as §2

SMILES strings stand for the structures. Calls of active or inactive are those of the source. No cut-off for these calls is given here.

Usually IC50 stands for the midpoint of a concentration-inhibition curve. On to `C#CCN(C)Cc1ccccc1` [PARGYLINE], for which, in series [1], the half-inhibitory concentration (IC50) was determined as 220 nM.
Turning to `CCCC(=O)c1c(OC)cc(O)c(CC2=C(O)[C@](C)(C/C=C(\C)CCC=C(C)C)C(O)=C(C(C)=O)C2=O)c1O`, the Ratio IC50 in the series listed under Rattus norvegicus stood at 0.1; in series [6] it was 0.0005. The inhibition result with RAW264.7 [2] was “Active”. The Activity in the series on RAW264.7 [3] is listed as 100%; with RAW264.7 [10] it was “Non-Toxic”. Moreover, the IC50 in series [4] is 31000 nM; in [5], more than 10000 nM; in [1] it was 4700 nM; in series [8], 9 nM; in the series on SiHa, 6000 nM; in the series with PC-3, 1700 nM. The IC50 with MCF7 is more than 10000 nM. The figures for the selectivity ratio in series [7], in series [9] and in series [11] were 0.005, 0.002 and 0.0002, respectively.
Take `CCCC(=O)c1c(O)c(CC2=C(O)[C@](C)(C/C=C(\C)CCC=C(C)C)C(O)=C(C(C)=O)C2=O)c(O)c(CC=C(C)C)c1OC`: the results for the Ratio IC50 (in the series filed under Rattus norvegicus; in series [6]) were 3.5 and 0.013, respectively. Further, the Activity is reported as 100% in the series with RAW264.7 [12] and “Non-Toxic” in the series on RAW264.7 [13]. Moreover, the IC50 came to 1300 nM in [4]; 6400 nM in [5]; 4400 nM in [1]; 80 nM in series [8]; 5600 nM in the series on SiHa; 2900 nM in the series with PC-3. In the series on MCF7, this compound displayed an IC50 of more than 10000 nM. Moreover, the selectivity ratio in [7] is 0.029; in series [9] it was 0.015; in series [11], 0.0025. The inhibition result with RAW264.7 [14] was “Active”. Moreover, the viability at 24 h, 82 µM in series [15] amounted to 50%.
For `COc1cc([C@@H]2c3cc4c(cc3[C@H](O)[C@H]3COC(=O)[C@H]23)OCO4)cc(OC)c1OC` [PODOFILOX], the IC50 in series [5] worked out at 1000 nM; in series [8], 2 nM; with SiHa, 100 nM; with PC-3, 200 nM; in the series with MCF7, 5 nM. The “Ratio IC50” value in [6] amounted to 0.002. The selectivity ratio in series [7] amounted to 0.11; in series [9], 0.02; in series [11] it was 0.45.
`CC(=O)O[C@H]1C(=O)[C@@]2(C)[C@H]([C@H](OC(=O)c3ccccc3)[C@]3(O)C[C@H](OC(=O)[C@H](O)[C@@H](NC(=O)c4ccccc4)c4ccccc4)C(C)=C1C3(C)C)[C@]1(OC(C)=O)CO[C@@H]1C[C@@H]2O` [PACLITAXEL]: the IC50 in series [5] is 1600 nM; in series [8], 2 nM; in the series with SiHa it was 1400 nM; with PC-3 it was 150 nM; in the series with MCF7, 50 nM. In addition, the “Ratio IC50” value in series [6] is given as 0.001.

For the origin of these results see ChEMBL document CHEMBL4480464, “Bioactive Dimeric Acylphloroglucinols from the Mexican Fern Elaphoglossum paleaceum” (J Nat Prod, 2019).
